How the values were obtained:
Type in all cases: functional
CCRF-CEM = assay: Anticancer activity against human CCRF-CEM cells assessed as cell growth at 10 uM after 48 hrs by sulforhodamine B assay relative to control; settings: read-out: Activity
Summary of the method: (§1)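 Single-dose NCI-60 panel screen: compound added at 10 µM and the culture incubated 48 h. The end point was read by protein staining with sulforhodamine B. The value is percent growth of treated cells relative to untreated control cells, reported as a mean graph across the panel.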

HL-60(TB) = assay: Anticancer activity against human HL-60(TB) cells assessed as cell growth at 10 uM after 48 hrs by sulforhodamine B assay relative to control; settings: HL-60, 48 h, read-out: Activity
Summary of the method: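 NCI-60 human tumour panel single-dose screen: cells exposed to 10 µM compound for 48 h. Growth end point read with sulforhodamine B protein-binding dye. Expressed as percent growth of treated cells versus untreated control cells.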

MOLT-4 = assay: Anticancer activity against human MOLT4 cells assessed as cell growth at 10 uM after 48 hrs by sulforhodamine B assay relative to control; settings: MOLT-4, 48 h, read-out: Activity; summary of the method: as §1
SR = assay: Anticancer activity against human SR cells assessed as cell growth at 10 uM after 48 hrs by sulforhodamine B assay relative to control; settings: read-out: Activity
Summary of the method: (§2)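 NCI-60 single-dose screen: compound added at 10 µM, cultures incubated 48 h. End point by sulforhodamine B protein-binding dye. Value reported as percent growth of treated cells relative to untreated control cells.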

A549 = assay: Anticancer activity against human A549/ATCC cells assessed as cell growth at 10 uM after 48 hrs by sulforhodamine B assay relative to control; settings: A549, 48 h, read-out: Activity; summary of the method: as §1
EKVX = assay: Anticancer activity against human EKVX cells assessed as cell growth at 10 uM after 48 hrs by sulforhodamine B assay relative to control; settings: read-out: Activity; summary of the method: as §1
NCI-H522 = assay: Anticancer activity against human NCI-H522 cells assessed as cell growth at 10 uM after 48 hrs by sulforhodamine B assay relative to control; settings: NCI-H522, 48 h, read-out: Activity; summary of the method: as §1
HCT-116 = assay: Anticancer activity against human HCT116 cells assessed as cell growth at 10 uM after 48 hrs by sulforhodamine B assay relative to control; settings: HCT-116, 48 h, read-out: Activity; summary of the method: as §1
HT-29 = assay: Anticancer activity against human HT-29 cells assessed as cell growth at 10 uM after 48 hrs by sulforhodamine B assay relative to control; settings: HT-29, 48 h, read-out: Activity; summary of the method: as §1
SF-268 = assay: Anticancer activity against human SF268 cells assessed as cell growth at 10 uM after 48 hrs by sulforhodamine B assay relative to control; settings: SF-268, 48 h, read-out: Activity; summary of the method: as §1
SNB-75 = assay: Anticancer activity against human SNB75 cells assessed as cell growth at 10 uM after 48 hrs by sulforhodamine B assay relative to control; settings: SNB-75, 48 h, read-out: Activity; summary of the method: as §2
U-251 = assay: Anticancer activity against human U251 cells assessed as cell growth at 10 uM after 48 hrs by sulforhodamine B assay relative to control; settings: U-251, 48 h, read-out: Activity; summary of the method: as §2
Malme-3M = assay: Anticancer activity against human MALME-3M cells assessed as cell growth at 10 uM after 48 hrs by sulforhodamine B assay relative to control; settings: read-out: Activity; summary of the method: as §1
M14 = assay: Anticancer activity against human M14 cells assessed as cell growth at 10 uM after 48 hrs by sulforhodamine B assay relative to control; settings: M14, 48 h, read-out: Activity; summary of the method: as §1
SK-MEL-2 = assay: Anticancer activity against human SK-MEL-2 cells assessed as cell growth at 10 uM after 48 hrs by sulforhodamine B assay relative to control; settings: SK-MEL-2, 48 h, read-out: Activity; summary of the method: as §1
SK-MEL-5 = assay: Anticancer activity against human SK-MEL-5 cells assessed as cell growth at 10 uM after 48 hrs by sulforhodamine B assay relative to control; settings: SK-MEL-5, 48 h, read-out: Activity; summary of the method: as §1
UACC-62 = assay: Anticancer activity against human UACC62 cells assessed as cell growth at 10 uM after 48 hrs by sulforhodamine B assay relative to control; settings: UACC-62, 48 h, read-out: Activity; summary of the method: as §2
IGROV-1 = assay: Anticancer activity against human IGROV1 cells assessed as cell growth at 10 uM after 48 hrs by sulforhodamine B assay relative to control; settings: IGROV-1, 48 h, read-out: Activity; summary of the method: as §1
OVCAR-3 = assay: Anticancer activity against human OVCAR3 cells assessed as cell growth at 10 uM after 48 hrs by sulforhodamine B assay relative to control; settings: OVCAR-3, 48 h, read-out: Activity; summary of the method: as §1
OVCAR-5 = assay: Anticancer activity against human OVCAR5 cells assessed as cell growth at 10 uM after 48 hrs by sulforhodamine B assay relative to control; settings: OVCAR-5, 48 h, read-out: Activity; summary of the method: as §1
OVCAR-8 = assay: Anticancer activity against human OVCAR8 cells assessed as cell growth at 10 uM after 48 hrs by sulforhodamine B assay relative to control; settings: OVCAR-8, 48 h, read-out: Activity; summary of the method: as §1
A498 = assay: Anticancer activity against human A498 cells assessed as cell growth at 10 uM after 48 hrs by sulforhodamine B assay relative to control; settings: A498, 48 h, read-out: Activity; summary of the method: as §1
ACHN = assay: Anticancer activity against human ACHN cells assessed as cell growth at 10 uM after 48 hrs by sulforhodamine B assay relative to control; settings: read-out: Activity; summary of the method: as §1
RXF 393 = assay: Anticancer activity against human RXF393 cells assessed as cell growth at 10 uM after 48 hrs by sulforhodamine B assay relative to control; settings: RXF 393, 48 h, read-out: Activity; summary of the method: as §1
TK-10 = assay: Anticancer activity against human TK10 cells assessed as cell growth at 10 uM after 48 hrs by sulforhodamine B assay relative to control; settings: TK-10, 48 h, read-out: Activity; summary of the method: as §2
UO-31 = assay: Anticancer activity against human UO31 cells assessed as cell growth at 10 uM after 48 hrs by sulforhodamine B assay relative to control; settings: UO-31, 48 h, read-out: Activity; summary of the method: as §2
PC-3 = assay: Anticancer activity against human PC3 cells assessed as cell growth at 10 uM after 48 hrs by sulforhodamine B assay relative to control; settings: PC-3, 48 h, read-out: Activity; summary of the method: as §1
DU-145 = assay: Anticancer activity against human DU145 cells assessed as cell growth at 10 uM after 48 hrs by sulforhodamine B assay relative to control; settings: DU-145, 48 h, read-out: Activity; summary of the method: as §1
MDA-MB-231 = assay: Anticancer activity against human MDA-MB-231 cells assessed as cell growth at 10 uM after 48 hrs by sulforhodamine B assay relative to control; settings: MDA-MB-231, 48 h, read-out: Activity; summary of the method: as §1
Hs-578T = assay: Anticancer activity against human Hs 578T cells assessed as cell growth at 10 uM after 48 hrs by sulforhodamine B assay relative to control; settings: read-out: Activity; summary of the method: as §1
BT-549 = assay: Anticancer activity against human BT549 cells assessed as cell growth at 10 uM after 48 hrs by sulforhodamine B assay relative to control; settings: BT-549, 48 h, read-out: Activity; summary of the method: as §1

Row | Structure (SMILES) | growth at 10 µM (CCRF-CEM) | growth at 10 µM (HL-60(TB)) | growth at 10 µM (MOLT-4) | growth at 10 µM (SR) | growth at 10 µM (A549) | growth at 10 µM (EKVX) | growth at 10 µM (NCI-H522) | growth at 10 µM (HCT-116) | growth at 10 µM (HT-29) | growth at 10 µM (SF-268) | growth at 10 µM (SNB-75) | growth at 10 µM (U-251) | growth at 10 µM (Malme-3M) | growth at 10 µM (M14) | growth at 10 µM (SK-MEL-2) | growth at 10 µM (SK-MEL-5) | growth at 10 µM (UACC-62) | growth at 10 µM (IGROV-1) | growth at 10 µM (OVCAR-3) | growth at 10 µM (OVCAR-5) | further results
1 | C=C1CC[C@@H]2[C@](C)(COC(C)=O)[C@H](OC(C)=O)CC[C@@]2(C)[C@H]1CC(Nc1ccc(S(=O)(=O)Nc2ncccn2)cc1)C1=CCOC1=O (stereo not given in full) | -26.2% | -17.2% | -8.69% | -4.43% | 44.7% | 68.3% | -67.7% | -55% | -48.6% | 18.3% | 25.6% | -19% | -4.93% | 4.76% | 41.9% | 24.1% | 3.93% | 7.21% | -80.6% | -1.98% | growth at 10 µM (OVCAR-8): 3.81%; growth at 10 µM (A498): 79%; growth at 10 µM (ACHN): -56.1%; growth at 10 µM (RXF 393): -70%; growth at 10 µM (TK-10): 35.1%; growth at 10 µM (UO-31): -17.9%; growth at 10 µM (PC-3): 15.1%; growth at 10 µM (DU-145): 14.9%; growth at 10 µM (MDA-MB-231): -1.01%; growth at 10 µM (Hs-578T): 51.2%; growth at 10 µM (BT-549): -32%
2 | C=C1CC[C@@H]2[C@](C)(COC(C)=O)[C@H](OC(C)=O)CC[C@@]2(C)[C@H]1CC(Nc1ccc(S(=O)(=O)Nc2ccc(Cl)nn2)cc1)C1=CCOC1=O (stereo not given in full) | -10.3% | -17.5% | 0.4% | -5.26% | 61.6% | 87.3% | -34.5% | -34.1% | -18.3% | 43.3% | 25.2% | -41.2% | 55.3% | 10.7% | 58.3% | 35.8% | -50% | 43.3% | -56.1% | 44.6% | growth at 10 µM (OVCAR-8): 16.9%; growth at 10 µM (A498): 89%; growth at 10 µM (ACHN): 16.1%; growth at 10 µM (RXF 393): -13.4%; growth at 10 µM (TK-10): 69.8%; growth at 10 µM (UO-31): 18.4%; growth at 10 µM (PC-3): 38.4%; growth at 10 µM (DU-145): 40.2%; growth at 10 µM (MDA-MB-231): 23.8%; growth at 10 µM (Hs-578T): 75.6%; growth at 10 µM (BT-549): -9.45%
3 | C=C1CC[C@@H]2[C@](C)(COC(C)=O)[C@H](OC(C)=O)CC[C@@]2(C)[C@H]1CC(Nc1ccc(S(=O)(=O)Nc2nccc(C)n2)cc1)C1=CCOC1=O (stereo not given in full) | -19.2% | -17.3% | -1.85% | 0.79% | 63.4% | 79.2% | -50.6% | -32.2% | -28.2% | 43.2% | 9.66% | 14.6% | -0.7% | 11.2% | 40.1% | 45% | 24.2% | 25.8% | -45% | 26.9% | growth at 10 µM (OVCAR-8): 10.5%; growth at 10 µM (A498): 96.8%; growth at 10 µM (ACHN): -37.2%; growth at 10 µM (RXF 393): -38.3%; growth at 10 µM (TK-10): 83%; growth at 10 µM (UO-31): 33.4%; growth at 10 µM (PC-3): 41.5%; growth at 10 µM (DU-145): 38.5%; growth at 10 µM (MDA-MB-231): 13.3%; growth at 10 µM (Hs-578T): 68.6%; growth at 10 µM (BT-549): -2.66%
4 | C=C1CC[C@@H]2[C@](C)(COC(C)=O)[C@H](OC(C)=O)CC[C@@]2(C)[C@H]1CC(Nc1ccc(S(=O)(=O)Nc2nccs2)cc1)C1=CCOC1=O (stereo not given in full) | -27.7% | -20.9% | -4.45% | -5.84% | 43.7% | 73.4% | -61.9% | -30.4% | -42.7% | 21.3% | 28.3% | 4.21% | 0.4% | 8.12% | 28.4% | 31.4% | 21.2% | 12.6% | -70.2% | 7.82% | growth at 10 µM (OVCAR-8): 4.39%; growth at 10 µM (A498): 85%; growth at 10 µM (ACHN): -46.6%; growth at 10 µM (RXF 393): -50.6%; growth at 10 µM (TK-10): 55%; growth at 10 µM (UO-31): 13.5%; growth at 10 µM (PC-3): 21.8%; growth at 10 µM (DU-145): 22.3%; growth at 10 µM (MDA-MB-231): 5.69%; growth at 10 µM (Hs-578T): 51.9%; growth at 10 µM (BT-549): -23.5%
5 | C=C1CC[C@@H]2[C@](C)(COC(C)=O)[C@H](OC(C)=O)CC[C@@]2(C)[C@H]1CC(Nc1ccc(S(=O)(=O)Nc2cc(C)on2)cc1)C1=CCOC1=O (stereo not given in full) | -19.1% | -2.05% | -7.86% | 1.4% | 72.2% | 82% | -20.2% | -1.13% | -11% | 67.3% | 59.4% | 30% | 56.6% | 29.9% | 63% | 44.1% | 19.8% | 62.6% | 7.95% | 52.2% | growth at 10 µM (OVCAR-8): 16.1%; growth at 10 µM (A498): 98.6%; growth at 10 µM (ACHN): 19.5%; growth at 10 µM (RXF 393): 29.8%; growth at 10 µM (TK-10): 58.4%; growth at 10 µM (UO-31): 56.9%; growth at 10 µM (PC-3): 70.8%; growth at 10 µM (DU-145): 71.1%; growth at 10 µM (MDA-MB-231): 61.1%; growth at 10 µM (Hs-578T): 89.5%; growth at 10 µM (BT-549): 27.2%
